According to ChEMBL document CHEMBL4346690, “Structure-activity relationship studies of (E)-3,4-dihydroxystyryl alkyl sulfones as novel neuroprotective agents based on improved antioxidant, anti-inflammatory activities and BBB permeability” (Eur J Med Chem, 2019):
Activity calls are given as the source filed them. No cut-off for these calls is given here.

Assays:
[1] = Antioxidant activity assessed as DPPH radical scavenging activity after 1 hr by […]; format: functional
In short: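 DPPH (0.2 mM) in ethanol mixed with sample, kept 1 h at room temperature, absorbance read at 517 nm. Scavenging % = [1−(Ac−Ab)/A0]×100, where Ab is the sample in ethanol without DPPH and A0 is the ethanol+DPPH control. EC50 reported; vitamin C used as reference antioxidant; mean ± SD, n = 3.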

[2] = tested on: PC-12; experiment: Neuroprotection activity in rat PC12 cells assessed as reduction in 6-OHDA-induced cell damages at 2.5 uM preincubated for 3 hrs followed by H2O2 addition and measured after 24 hrs by MTT assay relative to control; format: functional, cell-based; conditions: in the assay text read “6-OHDA addition” for “H2O2 addition”
In short: (§1)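 PC12 cells plated at 2 × 10^5 cells mL−1 for 1 day, pretreated 3 h with compounds at 2.5, 5 or 10 µM, then 6-OHDA (final 250 µM) added for 24 h. Viability by MTT, absorbance 570 nm; untreated cells = 100%; mean ± SD, n = 3.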

[3] = tested on: PC-12; experiment: Neuroprotection activity in rat PC12 cells assessed as reduction in H2O2-induced cell death preincubated for 3 hrs followed by H2O2 addition and measured after 3 hrs by MTS assay; format: functional, cell-based
In short: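 PC12 cells plated at 2 × 10^5 cells mL−1 for 1 day, pretreated 3 h with compounds, then H2O2 (final 400 µM) for 3 h. Viability by MTS at 490 nm relative to untreated cells (100%); single-concentration tests at 2.5, 5, 10 µM and IC50 values; mean ± SD, n = 3.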

[4] = tested on: PC-12; experiment: Neuroprotection against H2O2-induced cell death in rat PC12 cells assessed as increase in cell viability at 5 uM preincubated for 3 hrs followed by H2O2 addition and measured after 3 hrs by MTS assay relative to CAPE; format: functional
In short: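 PC12 cells plated at 2 × 10^5 cells/mL for 1 day, pretreated with compound (2.5, 5, 10 µM) for 3 h, then H2O2 added (final 400 µM) for 3 h. Viability read by MTS at 490 nm, untreated cells = 100%. Mean ± SD, n = 3.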

[5] = tested on: PC-12; experiment: Neuroprotection activity in rat PC12 cells assessed as reduction in 6-OHDA-induced cell damages at 10 uM preincubated for 3 hrs followed by H2O2 addition and measured after 24 hrs by MTT assay relative to control; format: functional, cell-based; conditions: in the assay text read “6-OHDA addition” for “H2O2 addition”; in short: as §1
[6] = Anti-neuroinflammatory activity in […] BV2 cells assessed as reduction in LPS-induced NO production preincubated for 3 hrs followed by LPS stimulation for 24 hrs by Griess assay; format: functional, cell-based; conditions: BV-2
In short: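 BV2 microglia seeded 3 × 10^5 cells mL−1 for 1 day; compounds in medium added for 3 h, then LPS (final 100 ng mL−1) for a further 24 h. Supernatant mixed with Griess reagent, absorbance at 540 nm. Inhibition % from NO release of LPS-only, unstimulated and compound+LPS wells; IC50 reported; mean ± SD, n = 3.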

[7] = Cytotoxicity against […] BV2 cells assessed as cell viability at 0.625 to 40 uM after 24 hrs by MTS assay; format: cell-based; conditions: read-out: Activity
In short: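 Viability of BV2 cells read by MTS under the NO-assay conditions: 3 h compound (0.625–40 µM) pretreatment followed by LPS 100 ng mL−1 for 24 h.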

[8] = Cytotoxicity against rat PC12 cells assessed as cell viability at 100 uM after 24 hrs by MTT assay; format: cell-based, PC-12; conditions: read-out: Activity
In short: (§2)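 Cells kept in high-glucose DMEM with 10% FBS and 1% PS at 37 °C, 5% CO2. Plated 1 day, then compounds for 24 h; viability by MTT at 100 µM as ODtreated/ODcontrol × 100%, untreated = 100%. Mean ± SD, n = 3.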

[9] = Cytotoxicity against […] BV2 cells assessed as cell viability at 100 uM after 24 hrs by MTT assay; format: cell-based; conditions: read-out: Activity; in short: as §2

Row | Structure (SMILES) | EC50 [1] [µM] | IC50 [6] [µM] | Activity [2] | IC50 [3] [µM] | Activity [4] [%] | Activity [5] | viability at 24 h, up to 40 µM [7] [%] | viability at 24 h, 100 µM [8] [%] | viability at 24 h, 100 µM [9] [%]
1 | C=CCCCCCS(=O)(=O)/C=C/c1ccc(O)c(O)c1 | 7.1 | 11.2 | Active | 1.62 | 30 | Active | > 90 | 67.5 | 58.9
2 | O=S(=O)(/C=C/c1ccc(O)c(O)c1)CC1CCCN1 (centres undefined) | 13.8 | 103 |  |  |  |  | > 90 | 55.9 | 76.4
3 | O=S(=O)(/C=C/c1ccc(O)c(O)c1)CC1CCCCC1 | 7.5 | 6.7 | Active | 1.85 | 30 | Active | > 90 | 87 | 74.7
4 | O=S(=O)(/C=C/c1ccc(O)c(O)c1)CCCC1CCCCC1 | 7.9 | 9.2 | Active | 1 | 30 | Active | > 90 | 91.3 | 77.7
5 | C=CCCCCCCS(=O)(=O)/C=C/c1ccc(O)c(O)c1 | 6.4 | 8.7 | Active | 1.35 | 30 | Active | > 90 | 66.9 | 73.4
6 | C=CCCCCCCCS(=O)(=O)/C=C/c1ccc(O)c(O)c1 | 6.9 | 8.3 | Active | 1.9 | 30 | Active | > 90 | 74.7 | 71.9
7 | O=S(=O)(/C=C/c1ccc(O)c(O)c1)CCC1CCCCC1 | 9.8 | 11.3 | Active | 2 |  | Active | > 90 | 94.9 | 62.6
8 | O=C(/C=C/c1ccc(O)c(O)c1)OCCc1ccccc1 [CAFFEIC ACID PHENETHYL ESTER] | 14.6 | 6 |  | 2 |  | Active | > 90 | 85.1 | 69.3
9 | O=S(=O)(/C=C/c1ccc(O)c(O)c1)CC1CC1 | 10.5 | 33.5 |  | 6.61 |  | inactive | > 90 | 92.9 | 87.8
10 | O=S(=O)(/C=C/c1ccc(O)c(O)c1)CC1CCCO1 (centres undefined) | 10.5 | 54.6 |  | 27.1 |  | inactive | > 90 | 98 | 93.9
11 | CCCCCCS(=O)(=O)/C=C/c1ccc(O)c(O)c1 | 7.3 | 3.8 | Active | 1.3 | 30 | Active | > 90 | 63.7 | 56.2
12 | CCCCCCCCCCCS(=O)(=O)/C=C/c1ccc(O)c(O)c1 | 11.4 | 6.9 | Active | 2.34 |  | Active | > 90 | 52.1 | 23.2
13 | CCCCCS(=O)(=O)/C=C/c1ccc(O)c(O)c1 | 8.1 | 3.3 | Active | 1.83 | 30 | Active | > 90 | 57.4 | 70.1
14 | O=S(=O)(/C=C/c1ccc(O)c(O)c1)CC1CCCCO1 (centres undefined) | 10.8 | 6.9 |  | 3.34 |  | Active | > 90 | 88.3 | 78.8
15 | O=S(=O)(/C=C/c1ccc(O)c(O)c1)CCCCCCCCCCCO | 22.6 | 13.3 | Active | 24.1 |  | Active | > 90 | 100 | 50.4

The next lines start with results.

Row | EC50 [1] [µM] | IC50 [6] [µM] | Structure (SMILES) | Activity [2] | IC50 [3] [µM] | Activity [4] [%] | Activity [5] | viability at 24 h, up to 40 µM [7] [%] | viability at 24 h, 100 µM [8] [%] | viability at 24 h, 100 µM [9] [%]
16 | 6.7 | 12.2 | O=S(=O)(/C=C/c1ccc(O)c(O)c1)CCCCCCCCO | Active | 7.91 |  | Active | > 90 | 87.3 | 49.5
17 | 9.4 | 15.8 | O=S(=O)(/C=C/c1ccc(O)c(O)c1)CC1CCCC1 | Active | 2.19 |  | Active | > 90 | 85.4 | 72.7
18 | 6.8 | 2.5 | O=S(=O)(/C=C/c1ccc(O)c(O)c1)CCC1CCCC1 | Active | 1.96 |  | Active | > 90 | 77.7 | 76.6
19 | 6.8 | 7.3 | CCCCCCCCCCS(=O)(=O)/C=C/c1ccc(O)c(O)c1 | Active | 2.21 |  | Active | > 90 | 59.7 | 34.1
20 | 7.5 | 11 | O=S(=O)(/C=C/c1ccc(O)c(O)c1)CCCCCCCCCO | Active | 7.91 |  | Active | > 90 | 95.2 | 54.4
21 | 5.9 | 14.3 | O=S(=O)(/C=C/c1ccc(O)c(O)c1)CCCCCCCO | Active | 9.91 |  | Active | > 90 | 91.8 | 72
22 | 8.5 | 6.6 | CCCCCCCCCCCCS(=O)(=O)/C=C/c1ccc(O)c(O)c1 | Active | 2.27 |  | Active | > 90 | 28.2 | 25.2
23 | 8.8 | 20.8 | O=S(=O)(/C=C/c1ccc(O)c(O)c1)CC1CCC1 |  | 4.81 |  | Active | > 90 | 80.2 | 83.8
24 | 7.1 | 7 | CC(C)(C)OC(=O)N1CCCC1CS(=O)(=O)/C=C/c1ccc(O)c(O)c1 (centres undefined) |  | 7.2 |  | inactive | > 90 | 52.5 | 68.7
25 | 7.1 | 8.5 | CCCCCCCS(=O)(=O)/C=C/c1ccc(O)c(O)c1 | Active | 1.33 |  | Active | > 90 | 85.7 | 52.5
26 | 7.7 | 7.4 | CCCCCCCCCS(=O)(=O)/C=C/c1ccc(O)c(O)c1 | Active | 1.93 |  | Active | > 90 | 70.6 | 66.6
27 | 6.4 | 7.6 | CCCCCCCCS(=O)(=O)/C=C/c1ccc(O)c(O)c1 | Active | 1.45 |  | Active | > 90 | 73.6 | 63.6
